Measurements as given in ChEMBL document CHEMBL1122233, “Antihypertensive 9-substituted 1-oxa-4,9-diazaspiro[5.5]undecan-3-ones” (J Med Chem, 1983).

Experiments:
[1] = tested on: Rattus norvegicus; assay: (§1) Percentage fall in systolic blood pressure after 3 hours at 50 mg/kg given perorally; type: functional, Artery; settings: route oral
Procedure, shortened: (§2)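 Male Okamoto-Aoki SHR, four per group, with a concurrent vehicle control group. Oral dosing in water (0.1 mL/10 g) on two consecutive mornings. After the day-2 dose, rats were restrained in a 30 °C chamber. Tail-cuff systolic pressure was taken at 1-4 h from four traces per rat. Result is % decrease versus control mean, by 1-tailed t test, p ≤ 0.05.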

[2] = tested on: Rattus norvegicus; assay: (§3) Percentage fall in systolic blood pressure after 4 hours at 50 mg/kg given perorally; type: functional, Artery; settings: route oral; procedure, shortened: as §2
[3] = tested on: Rattus norvegicus; assay: (§4) Percentage fall in systolic blood pressure after 1 hr at 50 mg/kg given perorally; type: functional, Artery; settings: route oral; procedure, shortened: as §2
[4] = tested on: Rattus norvegicus; assay: (§5) Percentage fall in systolic blood pressure after 2 hours at 50 mg/kg given perorally; type: functional, Artery; settings: route oral; procedure, shortened: as §2
[5] = tested on: Rattus norvegicus; assay: (§6) Percentage fall in systolic blood pressure after 3 hours at 12.5 mg/kg given perorally; type: functional, Artery; settings: route oral; procedure, shortened: as §2
[6] = tested on: Rattus norvegicus; assay: (§7) Percentage fall in systolic blood pressure after 1 hr at 12.5 mg/kg given perorally; type: functional, Artery; settings: route oral; procedure, shortened: as §2
[7] = tested on: Rattus norvegicus; assay: Percentage fall in systolic blood pressure after 2 hours at 12.5 mg/kg given perorally; type: functional, Artery; settings: route oral; procedure, shortened: as §2
[8] = tested on: Rattus norvegicus; assay: (§8) Percentage fall in systolic blood pressure after 4 hours at 12.5 mg/kg given perorally; type: functional, Artery; settings: route oral; procedure, shortened: as §2
[9] = tested on: Rattus norvegicus; assay: Percentage fall in systolic blood pressure after 3 hr at 12.5 mg/kg given perorally; type: functional, organism-based; set-up: dose 12.5 mg/kg; settings: Artery
Procedure, shortened: (§9)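 Male Okamoto-Aoki spontaneously hypertensive rats, trained, in groups of four matched for mean systolic pressure; five treated groups and one vehicle control run concurrently. Oral dosing in water (solution or suspension, 0.1 mL/10 g) on two consecutive mornings. On day 2, rats were restrained at 30.0 ± 1.0 °C and tail-cuff systolic pressure recorded at 1–4 h; percent fall versus control, 1-tail t test, p ≤ 0.05.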

[10] = tested on: Rattus norvegicus; assay: Percentage fall in systolic blood pressure after 2 hr at 12.5 mg/kg given perorally; type: functional, organism-based; set-up: dose 12.5 mg/kg; settings: Artery; procedure, shortened: as §9
[11] = tested on: Rattus norvegicus; assay: as §7; type: functional, organism-based; set-up: dose 12.5 mg/kg; settings: Artery; procedure, shortened: as §9
[12] = tested on: Rattus norvegicus; assay: (§10) Percentage fall in systolic blood pressure after 4 hr at 12.5 mg/kg given perorally; type: functional, organism-based; set-up: dose 12.5 mg/kg; settings: Artery; procedure, shortened: as §9
[13] = tested on: Rattus norvegicus; assay: Percentage fall in systolic blood pressure after 4 hours at 25 mg/kg given perorally; type: functional, Artery; settings: route oral; procedure, shortened: as §9
[14] = tested on: Rattus norvegicus; assay: Percentage fall in systolic blood pressure after 3 hours at 25 mg/kg given perorally; type: functional, Artery; settings: route oral; procedure, shortened: as §9
[15] = tested on: Rattus norvegicus; assay: Percentage fall in systolic blood pressure after 1 hr at 25 mg/kg given perorally; type: functional, Artery; settings: route oral; procedure, shortened: as §9
[16] = tested on: Rattus norvegicus; assay: Percentage fall in systolic blood pressure after 2 hours at 25 mg/kg given perorally; type: functional, Artery; settings: route oral; procedure, shortened: as §9
[17] = tested on: Rattus norvegicus; assay: as §4; type: functional, organism-based; set-up: dose 50 mg/kg; settings: Artery; procedure, shortened: as §9
[18] = tested on: Rattus norvegicus; assay: as §5; type: functional, organism-based; set-up: dose 50 mg/kg; settings: Artery; procedure, shortened: as §2
[19] = tested on: Rattus norvegicus; assay: as §3; type: functional, organism-based; set-up: dose 50 mg/kg; settings: Artery; procedure, shortened: as §9
[20] = tested on: Rattus norvegicus; assay: as §1; type: functional, organism-based; set-up: dose 50 mg/kg; settings: Artery; procedure, shortened: as §2
[21] = tested on: Rattus norvegicus; assay: Percentage fall in systolic blood pressure after 3 hr at 25 mg/kg given perorally; type: functional, Artery; settings: route oral; procedure, shortened: as §9
[22] = tested on: Rattus norvegicus; assay: Percentage fall in systolic blood pressure after 2 hr at 25 mg/kg given perorally; type: functional, Artery; settings: route oral; procedure, shortened: as §9
[23] = tested on: Rattus norvegicus; assay: as §10; type: functional, Artery; settings: route oral; procedure, shortened: as §9
[24] = tested on: Rattus norvegicus; assay: Percentage fall in systolic blood pressure after 4 hr at 25 mg/kg given perorally; type: functional, Artery; settings: route oral; procedure, shortened: as §9
[25] = tested on: Rattus norvegicus; assay: as §8; type: functional, organism-based; set-up: dose 12.5 mg/kg; settings: Artery; procedure, shortened: as §2
[26] = tested on: Rattus norvegicus; assay: as §3; type: functional, organism-based; set-up: dose 50 mg/kg; settings: Artery; procedure, shortened: as §2; remark: listed apart in the source
[27] = tested on: Rattus norvegicus; assay: as §6; type: functional, organism-based; set-up: dose 12.5 mg/kg; settings: Artery; procedure, shortened: as §2

With `CN1CC2(CCN(CCc3c[nH]c4ccccc34)CC2)OCC1=O` the “Decrease in SBP” value [1] was 34%, the “Decrease in SBP” value [2] was 26% and the “Decrease in SBP” value [3] was 50%. The “Decrease in SBP” value [4] was 44%, the “Decrease in SBP” value [5] was 20% and the “Decrease in SBP” value [6] was 25%. For the same molecule, the “Decrease in SBP” value [7] was 19% and the “Decrease in SBP” value [8] was 17%.

In the case of `O=C1COC2(CCN(CCc3ccc(F)cc3)CC2)CN1`, the “Decrease in SBP” value [9] is reported as “Not significant”, the “Decrease in SBP” value [10] is reported as “Not significant” and the “Decrease in SBP” value [11] is reported as “Not significant”. The “Decrease in SBP” value [12] was “Not significant”.

For `CCN1CC2(CCN(CCc3c[nH]c4ccccc34)CC2)OCC1=O`, the “Decrease in SBP” value [1] was 28%, the “Decrease in SBP” value [2] was 42% and the “Decrease in SBP” value [3] was 55%. The “Decrease in SBP” value [4] was 33%, the “Decrease in SBP” value [5] was 30% and the “Decrease in SBP” value [6] was 22%. The “Decrease in SBP” value [7] was 33% and the “Decrease in SBP” value [8] was 21%.

`O=C1COC2(CCN(CCCOc3ccccc3)CC2)CN1` was tested, and the “Decrease in SBP” value [9] was “Not significant”, the “Decrease in SBP” value [10] was “Not significant” and the “Decrease in SBP” value [11] was “Not significant”. For the same molecule, the “Decrease in SBP” value [12] was “Not significant”.

In the case of `CCN1CC2(CCN(CCCC(=O)c3ccc(F)cc3)CC2)OCC1=O`, the “Decrease in SBP” value [13] is reported as 13%, the “Decrease in SBP” value [14] is reported as 27% and the “Decrease in SBP” value [15] is reported as 35%. The “Decrease in SBP” value [16] was 31%.

With `O=C1COC2(CCN(CC(O)c3ccccc3)CC2)CN1` (stereo unspecified) the “Decrease in SBP” value [17] was “Not significant”, the “Decrease in SBP” value [18] was “Not significant” and the “Decrease in SBP” value [19] was “Not significant”. The “Decrease in SBP” value [20] was “Not significant”.

In the case of `COc1ccc(CCN2CCC3(CC2)CNC(=O)CO3)cc1`, the “Decrease in SBP” value [9] is reported as “Not significant”, the “Decrease in SBP” value [10] is reported as “Not significant” and the “Decrease in SBP” value [11] is reported as “Not significant”. The “Decrease in SBP” value [12] was “Not significant”.

For `CN1CC2(CCN(CC(O)C3COc4ccccc4O3)CC2)OCC1=O` (stereo in doubt; 60), the “Decrease in SBP” value ([21]; 25 mg/kg) was 17%, the “Decrease in SBP” value ([22]; 25 mg/kg) was 33% and the “Decrease in SBP” value [15] was 41%.

`CCCN1CC2(CCN(CCc3c[nH]c4ccccc34)CC2)OCC1=O` was tested, and the “Decrease in SBP” value [1] was 22%, the “Decrease in SBP” value [2] was 39% and the “Decrease in SBP” value [3] was 47%. For the same molecule, the “Decrease in SBP” value [4] was 22%, the “Decrease in SBP” value [5] was 24% and the “Decrease in SBP” value [6] was 18%. For the same molecule, the “Decrease in SBP” value [7] was 26% and the “Decrease in SBP” value [8] was 16%.

In the case of `O=C1COC2(CCN(CCc3ccc(Cl)cc3)CC2)CN1`, the “Decrease in SBP” value [9] is reported as “Not significant”, the “Decrease in SBP” value [10] is reported as “Not significant” and the “Decrease in SBP” value [11] is reported as “Not significant”. For the same molecule, the “Decrease in SBP” value [12] was “Not significant”.

With `O=C1COC2(CCN(CCC(=O)c3ccc(F)cc3)CC2)CN1` the “Decrease in SBP” value [13] was 20%, the “Decrease in SBP” value [15] was 27% and the “Decrease in SBP” value [16] was 24%.

With `O=C1COC2(CCN(CCCC(=O)c3ccc(F)cc3)CC2)CN1` the “Decrease in SBP” value [9] was “Not significant”, the “Decrease in SBP” value [23] was 18% and the “Decrease in SBP” value [10] was “Not significant”. The “Decrease in SBP” value [21] was 29%, the “Decrease in SBP” value [24] was 30% and the “Decrease in SBP” value [22] was 33%. For the same molecule, the “Decrease in SBP” value [15] was 50% and the “Decrease in SBP” value [11] was “Not significant”.

In the case of `CC1NC(=O)COC12CCN(CCc1c[nH]c3ccccc13)CC2` (stereo unspecified), the “Decrease in SBP” value [1] is reported as 41%, the “Decrease in SBP” value [2] is reported as 50% and the “Decrease in SBP” value [3] is reported as 56%. For the same molecule, the “Decrease in SBP” value [4] was 48%, the “Decrease in SBP” value [5] was 24% and the “Decrease in SBP” value [6] was 24%. For the same molecule, the “Decrease in SBP” value [25] was “Not significant” and the “Decrease in SBP” value [7] was 36%.

`CCC1N(C)C(=O)COC12CCN(CCc1c[nH]c3ccccc13)CC2` (stereo unspecified) was tested, and the “Decrease in SBP” value [26] was “Not significant”, the “Decrease in SBP” value [17] was “Not significant” and the “Decrease in SBP” value [18] was “Not significant”. The “Decrease in SBP” value [20] was “Not significant”.

With `O=C1COC2(CCN(CCc3c[nH]c4ccccc34)CC2)CN1c1cccc(F)c1` the “Decrease in SBP” value [13] was 18%, the “Decrease in SBP” value [14] was 22% and the “Decrease in SBP” value [15] was 29%. The “Decrease in SBP” value [16] was 31%.

In the case of `CCC1NC(=O)COC12CCN(CCc1c[nH]c3ccccc13)CC2` (stereo unspecified), the “Decrease in SBP” value [27] is reported as “Not significant”, the “Decrease in SBP” value [1] is reported as 41% and the “Decrease in SBP” value [2] is reported as 43%. For the same molecule, the “Decrease in SBP” value [3] was 40%, the “Decrease in SBP” value [4] was 54% and the “Decrease in SBP” value [6] was 21%. For the same molecule, the “Decrease in SBP” value [25] was “Not significant” and the “Decrease in SBP” value [7] was 25%.
